Source: paper PMC11162967 (International Journal of Nanomedicine, 2024)
In brackets after ≈: the same amount, converted by molar mass.

Experiments:
HUA model mice = assay: Anti-hyperuricemia study in HUA mice model; assay type: in vivo, ICR mice; details: oral 30 mg/kg luteolin for 2 weeks, compared with HUA group
How it was run: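 Male ICR mice, n=8 per group. Hyperuricemia induced by daily intraperitoneal potassium oxonate 300 mg/kg plus hypoxanthine 300 mg/kg in normal saline for seven consecutive days. Test compound given by gavage in normal saline at 30 mg/kg luteolin-equivalent for 2 weeks, including 1-week pretreatment. Vehicle and febuxostat 10 mg/kg (oral, one week) controls. Serum uric acid measured by commercial kit at end; one-way ANOVA.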

Caco-2 cells [1] = assay: Cellular uptake in Caco-2 cell monolayer; assay type: in vitro ADME; details: Caco-2, 30 μM luteolin, 37°C, 4 h
Caco-2 cells [2] = assay: Cellular uptake mechanisms with endocytosis inhibitors; assay type: in vitro ADME
How it was run: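 Caco-2 cells seeded at 2.5×10^4 per well, cultured 14 days. Then rinsed and given test compound at 30 μM luteolin, 4 h at 37°C. Washed, lysed by ultrasonication, luteolin by HPLC normalised to BCA protein. Compared with uninhibited control.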

Caco-2 cells [3] = assay: Cytotoxicity study on Caco-2 cells; assay type: cell-based; details: under the experimental conditions (Figure S4)
In vitro dissolution = assay type: physicochemical; details: 37°C
Saturated solubility = assay type: physicochemical; details: ultrapure water
How it was run: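 Excess test material added to 5 mL ultrapure water, shaken 24 h at 37°C. Undissolved drug removed by centrifugation (12,000 rpm, 30 min) and 0.22 μm filtration. Filtrate concentration measured by HPLC. n=3, mean ± SD.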

## O=c1cc(-c2ccc(O)c(O)c2)oc2cc(O)cc(O)c12 [LUT, Luteolin]
HUA model mice
  serum UA level reduction: 51.67%
Caco-2 cells [1]
  cellular uptake: 25.89 ± 4.94 μg luteolin/mg cellular protein
Caco-2 cells [2]; Caco-2 pretreated with inhibitor 1 h
  effect of chlorpromazine, indomethacin, or colchicine on cellular uptake: no significant change
Caco-2 cells [2]; Caco-2 pretreated with sodium azide 650 μg/mL 1 h
  effect of sodium azide on cellular uptake: significantly reduced
Caco-2 cells [3]
  viability of Caco-2 cells: did not affect the viability
In vitro dissolution; SGF pH 1.2 with 0.5% Tween 80, within 3 min
  drug dissolved (cumulative dissolution): 25.78%
In vitro dissolution; SIF pH 6.8 with 0.5% Tween 80, within 3 min
  drug dissolved (cumulative dissolution): 48.47%
Saturated solubility
  solubility at 24 h: 0.94 ± 0.07 µg/mL (≈ 3.28 µM)
